Measurements published in ChEMBL document CHEMBL3600334, “Neolignans from Aristolochia fordiana Prevent Oxidative Stress-Induced Neuronal Death through Maintaining the Nrf2/HO-1 Pathway in HT22 Cells” (J Nat Prod, 2015).
Activity calls are given as the source filed them. The calls are words filed in the database; no cut-off is given here.

Assays:
HT-22 [1] = experiment: Cytotoxicity against mouse HT22 cells assessed as […] at 30 uM after 24 hrs by MTT assay; format: cell-based; settings: ht-22, 24 h
How it was run: (§1)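 HT22 mouse hippocampal cells in DMEM/10% FBS, 37 °C, 5% CO2, seeded 10 000 cells/well and grown 24 h. Compounds added from DMSO stock (0.1% DMSO vehicle) for 24 h. MTT (5 mg/mL) 2 h at 37 °C, formazan dissolved in DMSO, OD 570 nm. Expressed as fold of untreated control; n = 6 wells.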

HT-22 [2] = experiment: Neuroprotective activity in mouse HT22 cells assessed as decrease of glutamate-induced ROS production at 30 uM pretreated 30 mins before glutamate challenge measured after 12 hrs using H2DCF-DA staining by fluorescence assay; format: functional, cell-based
How it was run: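 HT22 cells given 30 μM compound 30 min before 2 mM glutamate for 12 h. After a PBS wash, stained with 10 μM H2-DCF-DA in serum-free medium, 25 min, 37 °C, dark. Cells photographed, then lysed in 1% Triton X-100/PBS 10 min at 37 °C. Fluorescence read at ex 490/em 525 nm, as percent of untreated control.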

HT-22 [3] = experiment: Neuroprotective activity in mouse HT22 cells assessed as protection against glutamate-induced cell death at 1 to 30 uM pretreated 30 mins before glutamate challenge measured after 24 hrs by MTT assay; format: functional, cell-based
How it was run: (§2)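 HT22 cells seeded 10 000/well, 24 h. Compounds (0.1% DMSO vehicle) added 30 min before 2 mM glutamate, then 24 h. MTT (5 mg/mL) 2 h at 37 °C, formazan in DMSO, OD 570 nm. Fold of untreated control; mean ± SD, n = 6.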

HT-22 [4] = experiment: Cytotoxicity against mouse HT22 cells assessed as cell viability at 30 uM after 24 hrs by MTT assay; format: cell-based; settings: ht-22, 24 h; how it was run: as §1
HT-22 [5] = experiment: Neuroprotective activity in mouse HT22 cells assessed as decrease of glutamate-induced decrease in Nrf2/HO-1 protein expression at 30 uM pretreated 30 mins before glutamate challenge measured after 12 hrs by Western blotting assay; format: functional, cell-based
HT-22 [6] = experiment: Neuroprotective activity in mouse HT22 cells assessed as protection against glutamate-induced change in cell morphology at 1 to 30 uM pretreated 30 mins before glutamate challenge measured after 24 hrs by MTT assay; format: functional, cell-based; settings: in the assay text read “by photomicroscopy” for “by MTT assay”
How it was run: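 HT22 cells given compounds 30 min before 2 mM glutamate for 24 h. Morphology then photographed under a photomicroscope.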

HT-22 [7] = experiment: Neuroprotective activity in mouse HT22 cells assessed as protection against glutamate-induced cell death pretreated 30 mins before glutamate challenge measured after 24 hrs by MTT assay; format: functional, cell-based; how it was run: as §2
HT-22 [8] = experiment: Neuroprotective activity in mouse HT22 cells assessed as decrease of glutamate-induced decrease in Bcl-2 protein expression at 30 uM pretreated […] by Western blotting assay
HT-22 [9] = experiment: Neuroprotective activity in mouse HT22 cells assessed as decrease of glutamate-induced increase in LDH level at 30 uM pretreated 30 mins before glutamate challenge measured after 24 hrs
HT-22 [10] = experiment: Effect on Nrf2/HO-1 protein expression in mouse HT22 cells at 30 uM after 12 hrs by Western blotting assay

| SMILES | Activity (HT-22 [1]) | Activity (HT-22 [2]) | Activity (HT-22 [3]) | Activity (HT-22 [4]) | Activity (HT-22 [5]) | Activity (HT-22 [6]) | Activity (HT-22 [7]) | Activity (HT-22 [8]) | Activity (HT-22 [9]) | Activity (HT-22 [10]) |
| --- | --- | --- | --- | --- | --- | --- | --- | --- | --- | --- |
| C/C=C/c1cc(OC)c2oc(-c3ccc(O)c(OC)c3)c(C)c2c1 | Toxic | Active | Active | Non-toxic | Active | Active | Dose-dependent effect | Active | Active | inactive |
| C/C=C/c1cc(OC)c2oc(-c3ccc(O)cc3)c(C)c2c1 | – | Active | Active | Non-toxic | Active | Active | Dose-dependent effect | Active | Active | inactive |
| COc1cc([C@H]2O[C@@H](c3ccc(O)c(OC)c3)[C@@H](C)[C@@H]2C)ccc1O | – | Active | Active | Non-toxic | Active | Active | Dose-dependent effect | Active | Active | inactive |
| C/C=C/c1cc(OC)c2c(c1)[C@@H](C)[C@H](c1ccc(O)c(OC)c1)O2 [LICARINE A] | – | Active | Active | Non-toxic | Active | Active | Dose-dependent effect | Active | Active | inactive |
| COc1cc([C@H]2O[C@@H](c3ccc(O)c(OC)c3)[C@H](C)[C@@H]2C)ccc1O [NECTANDRIN B] | – | Active | Active | Non-toxic | Active | Active | Dose-dependent effect | Active | Active | inactive |
| C/C=C/c1ccc2oc(-c3ccc(O)cc3)c(C)c2c1 [RATANIAPHENOL II] | Toxic | Active | Active | Non-toxic | Active | Active | Dose-dependent effect | Active | Active | inactive |
